Source: PMC9043816 (RSC Advances, 2021)
Several values for one entry are separate records, joined by “and”; a condition that tells them apart may be missing. Identical values can stand only once. Like-named read-outs stand apart in the source and are kept apart here.

Key:
[1] = tested on: human cervical carcinoma cell line (HeLa); test: MTS cytotoxicity assay, HeLa; assay type: cell-based
Summary of the method: (§1)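 Cells grown in DMEM or RPMI 1640 with 10% FBS and penicillin/streptomycin (37 °C, 5% CO2), seeded at 4000–6000 cells per mL, then after 24 h treated for 48 h with several concentrations (DMSO stock 100 mM). Medium replaced, MTS added for 3 h at 37 °C, A492 read. Inhibition % relative to untreated and blank; IC50 by curve fitting; at least three wells per concentration.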

[2] = tested on: human hepatoma carcinoma cell lines (HepG2); test: MTS cytotoxicity assay, HepG2; assay type: cell-based
Summary of the method: as §1

[3] = tested on: human breast carcinoma cell line (MCF-7); test: MTS cytotoxicity assay, MCF-7; assay type: cell-based
Summary of the method: as §1

[4] = tested on: human tongue carcinoma cell line (SCC-15); test: MTS cytotoxicity assay, SCC-15; assay type: cell-based
Summary of the method: as §1

Bcl-2 = test: Western blotting, Bcl-2 expression in HeLa cells; assay type: cell-based, human; conditions: 25 nM, 50 nM and 100 nM, 48 h
Summary of the method: (§2)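 HeLa cells seeded at 1 × 10^5 cells per mL overnight, then given test compound (25, 50, 100 nM final) for 48 h. Lysed on ice 20 min; protein quantified by BCA. Equal protein run on SDS-PAGE and transferred to PVDF, then blocked in 5% nonfat milk. Primary antibodies (p53, Bcl-2, Bax, GAPDH loading) overnight at 4 °C; peroxidase secondary 2 h; chemiluminescent detection.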

HeLa cells [5] = test: 7-AAD/annexin V flow cytometry apoptosis assay; assay type: cell-based, human; conditions: 100 nM
Summary of the method: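 HeLa cells seeded at 1 × 10^5 cells per mL, grown overnight, then exposed to test compound (25, 50 or 100 nM final) for 24, 36 or 48 h. Cells were washed in cold PBS, trypsinized, and stained with annexin V-FITC plus 7-AAD for 15 min at room temperature in the dark. Analysed by flow cytometry; apoptotic % = early (annexin V+) plus late (annexin V+/7-AAD+).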

Bax = test: Western blotting, Bax expression in HeLa cells; assay type: cell-based, human; conditions: 25 nM, 50 nM and 100 nM, 48 h
Summary of the method: as §2

p53 = test: Western blotting, p53 expression in HeLa cells; assay type: cell-based, human; conditions: 25 nM, 50 nM and 100 nM, 48 h
Summary of the method: as §2

[6] = tested on: human umbilical vein endothelial cells (HUVEC); test: MTS cytotoxicity assay, HUVEC normal cells; assay type: cell-based; conditions: read-out: IC50 HUVEC, 48 h treatment
Summary of the method: as §1

HeLa cells [7] = test: Wound healing assay; assay type: cell-based, human; conditions: serum starved
Summary of the method: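 HeLa cells seeded at 2.5 × 10^5 cells per mL and grown to about 90% confluence; monolayer scratched with p10 tips, washed twice in PBS. Serum-free medium with test compound (25, 50, 100 nM final) or DMSO for 48 h. Gaps photographed at 0, 24, 48 h (10× magnification); healing rate from change in wound area; three independent experiments.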

[8] = tested on: 94 different cancer cell lines; conditions: read-out: IC50 values against 94 different cancer cell lines; in vitro; cited from earlier work
[9] = tested on: Bel-7402, MCF-7 and MIA-PaCa cells; conditions: 250 mg kg^−1, i.p.; cited from earlier work
BT20 cells = conditions: 200 mg kg^−1, i.p.; cited from earlier work
[10] = tested on: normal cells, such as HFL, PrEC, HMEC and HUVEC; conditions: unless its concentration exceeded 5–10 μM; cited from earlier work
[11] = Homo sapiens, HeLa, 48 h, read-out: IC50 HeLa, MTS, 48 h treatment
[12] = Homo sapiens, HepG2, 48 h, read-out: IC50 HepG2, MTS, 48 h treatment
[13] = Homo sapiens, MCF7, 48 h, read-out: IC50 MCF-7, MTS, 48 h treatment
[14] = Homo sapiens, SCC-15, 48 h, read-out: IC50 SCC-15, MTS, 48 h treatment

Compound | IC50 [1, 11] | IC50 [2, 12] | IC50 [3, 13] | IC50 [4, 14] | other results
COc1ccc(CSc2ccc3ccccc3c2)cc1N [12e, 2-Methoxy-5-((naphthalen-2-ylthio)methyl)aniline] | 4060 ± 316 nM | 42600 ± 3810 nM | 17500 ± 2320 nM | 2210 ± 314 nM | 
COc1ccc(CS(=O)(=O)c2ccc3cc(Br)ccc3c2)cc1N [12d, 5-(((6-Bromonaphthalen-2-yl)sulfonyl)methyl)-2-methoxyaniline] | 64 ± 5 nM | 402 ± 35 nM | 95 ± 8 nM | 78 ± 2 nM | 
COc1ccc(CS(=O)(=O)c2ccc3ccccc3c2)cc1N [12b, 2-Methoxy-5-((naphthalen-2-ylsulfonyl)methyl)aniline] | 30 ± 5 nM | 43 ± 7 nM | 110 ± 14 nM | 28 ± 6 nM | 
COc1ccc(C[S+]([O-])c2ccc3ccccc3c2)cc1N (stereo not shown) [12a, 2-Methoxy-5-((naphthalen-2-ylsulfinyl)methyl)aniline] | 173 ± 31 nM | 434 ± 38 nM | 681 ± 48 nM | 148 ± 27 nM | 
COc1ccc(C[S+]([O-])c2ccc3cc(Br)ccc3c2)cc1N (stereo not shown) [12c, 5-(((6-Bromonaphthalen-2-yl)sulfinyl)methyl)-2-methoxyaniline] | 92 ± 9 nM | 1310 ± 91 nM | 858 ± 88 nM | 264 ± 27 nM | 
COc1ccc(CS(=O)(=O)c2ccc3ccccc3c2)cc1NCC(=O)O [15b, (2-Methoxy-5-((naphthalen-2-ylsulfonyl)methyl)phenyl)glycine] |  |  |  |  | expression of antiapoptotic protein Bcl-2 (Bcl-2): down-regulation; apoptotic values (early and late apoptotic states) (HeLa cells [5]; 24 h): 9.2%; apoptotic values (early and late apoptotic states) (HeLa cells [5]; 36 h): 30.2%; apoptotic values (early and late apoptotic states) (HeLa cells [5]; 48 h): 53.2%; IC50 ([1]; read-out: IC50 HeLa, MTS, 48 h treatment): 64 ± 5 nM; IC50 ([2]; read-out: IC50 HepG2, MTS, 48 h treatment): 390 ± 13 nM; expression of proapoptotic protein Bax (Bax): up-regulation; IC50 ([3]; read-out: IC50 MCF-7, MTS, 48 h treatment): 29 ± 1 nM; IC50 ([4]; read-out: IC50 SCC-15, MTS, 48 h treatment): 15 ± 2 nM; levels of the proapoptotic protein p53 (p53): increased significantly; IC50 [6]: 1060 ± 48 nM; Wound healing rate (HeLa cells [7]; 25 nM, 24 h, control 46.4): 20.0% and 20.0 ± 3.5 %; Wound healing rate (HeLa cells [7]; 25 nM, 48 h, control 70.8): 32.0% and 32.0 ± 6.1 %; Wound healing rate (HeLa cells [7]; 50 nM, 24 h, control 46.4): 13.2 ± 2.2 %; Wound healing rate (HeLa cells [7]; 50 nM, 48 h, control 70.8): 15.5 ± 3.4 %; Wound healing rate (HeLa cells [7]; 100 nM, 24 h, control 46.4): 3.9% and 3.9 ± 3.0 %; Wound healing rate (HeLa cells [7]; 100 nM, 48 h, control 70.8): 4.4% and 4.4 ± 2.7 %
COc1ccc(C[S+]([O-])c2ccc3ccccc3c2)cc1NCC(=O)O (stereo not shown) [15a, (2-Methoxy-5-((naphthalen-2-ylsulfinyl)methyl)phenyl)glycine] | 230 ± 4 nM | 5080 ± 318 nM | 2030 ± 73 nM | 722 ± 29 nM | 
COc1cc(OC)c(/C=C/S(=O)(=O)Cc2ccc(OC)c(NCC(=O)O)c2)c(OC)c1 [Rigosertib, reference compound] | 65 ± 5 nM | 108 ± 17 nM | 22 ± 3 nM | 35 ± 3 nM | IC50 [8]: 50 to 250 nM; tumor growth in mouse xenograft models [9]: significantly suppress tumor growth; tumor growth in mouse xenograft model (BT20 cells): remarkably inhibit tumor growth; anti-proliferative effect on normal cells [10]: little or no anti-proliferative effect
